Measurements from ChEMBL document CHEMBL1165860, “Synthesis and potential cytotoxic activity of new phenanthrylphenol-pyrrolobenzodiazepines” (2010).
The source made the active and inactive calls. The calls are words filed in the database; no cut-off is given here.

Experiments:
[1] = tested on: MCF7; experiment: Cell cycle arrest in human MCF7 cells assessed as accumulation at G0 phase at 4 uM after 24 hrs using propidium iodide staining by flow cytometry; assay type: functional
In short: (§1)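 MCF-7 cells were grown in DMEM with 10% fetal calf serum, penicillin and streptomycin, at 37 °C in 5% CO2. They were treated for 24 h at 2 and 4 µM, with DMSO-treated cells as controls. Cells were trypsinised, fixed in ice-cold 70% ethanol at 4 °C for 30 min, and RNaseA-treated at 37 °C for 30 min. Phases were read by flow cytometry.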

[2] = tested on: MCF7; experiment: Cell cycle arrest in human MCF7 cells assessed as accumulation at G1 phase at 4 uM after 24 hrs using propidium iodide staining by flow cytometry; assay type: functional; in short: as §1
[3] = tested on: MCF7; experiment: Cell cycle arrest in human MCF7 cells assessed as accumulation at G0 phase after 24 hrs using propidium iodide staining by flow cytometry; assay type: functional, cell-based; in short: as §1
[4] = tested on: MCF7; experiment: Increase of cytosolic cytochrome c level in human MCF7 cells at 4 uM after 24 hrs by Western blot analysis; assay type: functional, cell-based
In short: (§2)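 MCF-7 cells were grown in DMEM with 10% FCS and penicillin/streptomycin at 37 °C in 5% CO2, then treated for 24 h. Cells were lysed in ice-cold RIPA buffer with protease inhibitors and NaF. Protein was measured by Bradford assay, and 30 µg per lane was run on 12% SDS-PAGE and transferred to PVDF. Antibody steps: primary at 4 °C overnight, HRP secondary 1:2000, chemiluminescent detection.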

[5] = tested on: MCF7; experiment: Induction of apoptosis in human MCF7 cells assessed as increase of caspase 8 activation at 2 uM after 1 hr by […] method; assay type: functional, cell-based
In short: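 Colorimetric caspase-8 kit on lysates of treated MCF-7 cells. The IETD-pNA substrate was incubated with cell lysate at 37 °C for 1 h, and absorbance was read at 405 nm. Untreated cells served as the control.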

[6] = tested on: MCF7; experiment: Induction of apoptosis in human MCF7 cells assessed as increase of caspase 9 activation at 4 uM after 1 hr by fluorimetry based assay; assay type: functional, cell-based
[7] = tested on: MCF7; experiment: Increase of PARP cleavage in human MCF7 cells at 2 uM after 24 hrs by Western blot analysis; assay type: functional, cell-based; in short: as §2
[8] = tested on: CCRF-CEM; experiment: Growth inhibition of human CCRF-CEM cells after 24 hrs by MTT assay; assay type: functional
[9] = tested on: HL-60(TB); experiment: Growth inhibition of human HL-60(TB) cells after 24 hrs by MTT assay; assay type: functional; conditions: HL-60, 24 h
[10] = tested on: K562; experiment: Growth inhibition of human K562 cells after 24 hrs by MTT assay; assay type: functional; conditions: K562, 24 h
[11] = tested on: SR; experiment: Growth inhibition of human SR cells after 24 hrs by MTT assay; assay type: functional
[12] = tested on: A549; experiment: Growth inhibition of human A549 cells after 24 hrs by MTT assay; assay type: functional; conditions: A549, 24 h
[13] = tested on: NCI-H226; experiment: Growth inhibition of human NCI-H226 cells after 24 hrs by MTT assay; assay type: functional; conditions: NCI-H226, 24 h
[14] = tested on: NCI-H522; experiment: Growth inhibition of human NCI-H522 cells after 24 hrs by MTT assay; assay type: functional; conditions: NCI-H522, 24 h
[15] = tested on: COLO 205; experiment: Growth inhibition of human COLO205 cells after 24 hrs by MTT assay; assay type: functional; conditions: COLO 205, 24 h
[16] = tested on: KM12; experiment: Growth inhibition of human KM12 cells after 24 hrs by MTT assay; assay type: functional; conditions: KM12, 24 h
[17] = tested on: SW-620; experiment: Growth inhibition of human SW620 cells after 24 hrs by MTT assay; assay type: functional; conditions: SW-620, 24 h
[18] = tested on: SF-268; experiment: Growth inhibition of human SF268 cells after 24 hrs by MTT assay; assay type: functional; conditions: SF-268, 24 h
[19] = tested on: SF-539; experiment: Growth inhibition of human SF539 cells after 24 hrs by MTT assay; assay type: functional; conditions: SF-539, 24 h
[20] = tested on: LOX IMVI; experiment: Growth inhibition of human LOXIMVI cells after 24 hrs by MTT assay; assay type: functional
[21] = tested on: Malme-3M; experiment: Growth inhibition of human MALME-3M cells after 24 hrs by MTT assay; assay type: functional
[22] = tested on: M14; experiment: Growth inhibition of human M14 cells after 24 hrs by MTT assay; assay type: functional; conditions: M14, 24 h
[23] = tested on: SK-MEL-2; experiment: Growth inhibition of human SK-MEL-2 cells after 24 hrs by MTT assay; assay type: functional; conditions: SK-MEL-2, 24 h
[24] = tested on: SK-MEL-5; experiment: Growth inhibition of human SK-MEL-5 cells after 24 hrs by MTT assay; assay type: functional; conditions: SK-MEL-5, 24 h
[25] = tested on: UACC-62; experiment: Growth inhibition of human UACC62 cells after 24 hrs by MTT assay; assay type: functional; conditions: UACC-62, 24 h
[26] = tested on: OVCAR-3; experiment: Growth inhibition of human OVCAR-3 cells after 24 hrs by MTT assay; assay type: functional; conditions: OVCAR-3, 24 h
[27] = tested on: OVCAR-5; experiment: Growth inhibition of human OVCAR5 cells after 24 hrs by MTT assay; assay type: functional; conditions: OVCAR-5, 24 h
[28] = tested on: OVCAR-8; experiment: Growth inhibition of human OVCAR8 cells after 24 hrs by MTT assay; assay type: functional; conditions: OVCAR-8, 24 h
[29] = tested on: DU-145; experiment: Growth inhibition of human DU145 cells after 24 hrs by MTT assay; assay type: functional; conditions: DU-145, 24 h
[30] = tested on: SN12C; experiment: Growth inhibition of human SN12C cells after 24 hrs by MTT assay; assay type: functional
[31] = tested on: TK-10; experiment: Growth inhibition of human TK10 cells after 24 hrs by MTT assay; assay type: functional; conditions: TK-10, 24 h
[32] = tested on: MCF7; experiment: Growth inhibition of human MCF7 cells after 24 hrs by MTT assay; assay type: functional; conditions: MCF7, 24 h
[33] = tested on: MDA-MB-231; experiment: Growth inhibition of human MDA-MB-231 cells after 24 hrs by MTT assay; assay type: functional; conditions: MDA-MB-231, 24 h
[34] = tested on: T47D; experiment: Growth inhibition of human T47D cells after 24 hrs by MTT assay; assay type: functional
[35] = tested on: MCF7; experiment: Cytotoxicity against human MCF7 cells at 2 uM after 24 hrs by MTT assay relative to control; assay type: functional
In short: (§3)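 MCF-7 cells were seeded at 10,000 cells/well in DMEM with 10% fetal calf serum. They were exposed to 0.5, 1, 2 and 4 µM for 24 h. MTT reduction to formazan was read at 570 nm, with untreated controls taken as 100% viability. DMSO-treated cells served as an additional control.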

[36] = tested on: MCF7; experiment: Cytotoxicity against human MCF7 cells at 4 uM after 24 hrs by MTT assay relative to control; assay type: functional, cell-based; in short: as §3
[37] = tested on: Nucleic Acid; experiment: Inhibition of Escherichia coli pBR322 DNA cleavage at 16 uM after 16 hrs by RED100-restriction endonuclease digestion assay; assay type: nucleic-acid assay
In short: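 pBR322 DNA was preincubated with compound at final 2, 4, 8, 16 and 32 µM for 16 h at 37 °C. BamHI (10 U/µl) in BamHI buffer was then added for 2 h at 37 °C. Products were separated on agarose in 0.5× Tris–acetate EDTA at 80 V for 1 h and stained with ethidium bromide. Cut and uncut DNA served as controls.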

[38] = tested on: MCF7; experiment: Cell cycle arrest in human MCF7 cells assessed as accumulation at G2/M phase at 4 uM after 24 hrs using propidium iodide staining by flow cytometry; assay type: functional; in short: as §1
[39] = tested on: MCF7; experiment: Cell cycle arrest in human MCF7 cells assessed as accumulation at S phase at 2 uM after 24 hrs using propidium iodide staining by flow cytometry; assay type: functional; in short: as §1

`COc1cc2c(cc1OCCCOc1ccc(-c3cc4ccccc4c4ccccc34)cc1)N=C[C@@H]1CCCN1C2=O` was tested, and the Activity [1] was 8.35%, the Activity [2] was 75.33% and the Activity [3] was “Dose-dependent effect”. The Activity [4] was “Active”, the Activity [5] was “Active” and the Activity [6] was “Active”. For the same compound, the Activity [7] was “Active”, the GI50 [8] was 0.13 µM and the GI50 [9] was 0.17 µM. For the same compound, the GI50 [10] was 0.27 µM, the GI50 [11] was 0.22 µM and the GI50 [12] was 0.72 µM. For the same compound, the GI50 [13] was 1.17 µM, the GI50 [14] was 0.12 µM and the GI50 [15] was 1.19 µM. It also gave a GI50 [16] of 0.78 µM, a GI50 [17] of 0.51 µM and a GI50 [18] of 0.86 µM. It also gave a GI50 [19] of 1.76 µM, a GI50 [20] of 1.02 µM and a GI50 [21] of 1.59 µM. The GI50 [22] was 0.57 µM, the GI50 [23] was 0.04 µM and the GI50 [24] was 1.06 µM. The GI50 [25] was 0.63 µM, the GI50 [26] was 0.25 µM and the GI50 [27] was 1.2 µM. It also gave a GI50 [28] of 0.42 µM, a GI50 [29] of 0.4 µM and a GI50 [30] of 0.51 µM. For the same compound, the GI50 [31] was 0.6 µM, the GI50 [32] was 0.17 µM and the GI50 [33] was 0.29 µM. For the same compound, the GI50 [34] was 0.08 µM, the Activity [35] was “<=50%” and the Activity [36] was “Active”. The inhibition [37] was 100%, the Activity [38] was 3.94% and the Activity [39] was 17.29%.
